Screening results from PubChem BioAssay.
M1 ag parental = M1 agonist counterscreen hit in parental CHO-K1 cells; Fluo-8 calcium fluorescence; scaled to maximal ATP response, vehicle zero; activation, % at 3 µM; actives 0.48% (n = 360,000); in the data active means activation above about 15%;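 further: untransfected CHO-K1 host cells lacking M1 receptor as counterscreen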
OX1R antag-1 = OX1R (human) antagonism. O43613. OX1R-expressing cells, FRET antagonist read-out. actives 1.8% (n = 330,000). inhibition, % at 6.6 µM; in the data active means inhibition mostly above about 38%, no sharp cut-off; inactive means mostly below about 40%
Target sequence (O43613 whole entry, looked up): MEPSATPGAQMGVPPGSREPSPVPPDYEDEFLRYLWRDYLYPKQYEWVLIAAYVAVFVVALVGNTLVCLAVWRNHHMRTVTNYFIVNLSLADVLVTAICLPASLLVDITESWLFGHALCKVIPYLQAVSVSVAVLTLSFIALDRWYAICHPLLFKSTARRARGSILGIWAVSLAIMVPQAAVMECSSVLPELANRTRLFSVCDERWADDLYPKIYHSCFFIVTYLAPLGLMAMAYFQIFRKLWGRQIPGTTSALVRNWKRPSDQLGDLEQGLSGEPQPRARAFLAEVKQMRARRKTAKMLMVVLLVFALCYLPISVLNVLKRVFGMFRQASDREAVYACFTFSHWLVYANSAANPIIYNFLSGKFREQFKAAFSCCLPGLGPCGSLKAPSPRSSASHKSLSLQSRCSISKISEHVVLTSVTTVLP
CHO-K1 Ca antag = nonselective inhibitor or artifact in parental CHO-K1 cells. ATP-induced calcium, Fluo-8 fluorescence. inhibition, % at 3 µM. actives 0.6% (n = 360,000);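 active means inhibition above a per-plate cutoff, the plate's mean sample inhibition plus 3 SD, cut at about 24% in these data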
CHO parental Ca = counter-screen for OX1R antagonists: effect in parental CHO cells; parental CHO-K1, ATP-induced calcium, Fluo-8 fluorescence; inhibition, % at 5.6 µM; actives 0.63% (n = 330,000);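 active means inhibition above that plate's mean sample inhibition plus 3 SD, cut at about 26% in these data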
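Material: Parental CHO cells | Reagent: ATP | Compound dosing: Single nominal dose of 5.6 µM per compound | Detection: Intracellular calcium via Fluo-8 no-wash fluorescent dye | Read-out: % inhibition of ATP-induced calcium mobilization | Benchmarks: Low control ATP plus DMSO, high control DMSO only | Replicates: Singlicate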
M1 PAM parental = nonselective activator or artifact in parental CHO-K1 calcium assay; ATP EC20, Fluo-8 calcium fluorescence; 0% at ATP EC20, 100% at ATP max; activation, % at 3 µM; actives 0.02% (n = 360,000);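 active means activation above the run cutoff, the mean activation of all test compounds plus 3 SD, cut at about 40% in these data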;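 further: peak over basal fluorescence ratio in a 140 s read after ATP addition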
OX1R antag-2 = antagonists of human orexin 1 receptor. inhibition, % at 5 µM. actives 0.43% (n = 330,000). AID 434989. CHO/OX1R cells, Fluo-8 calcium fluorescence, orexin A;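 active means inhibition above its plate's threshold, mean inhibition of all tested compounds on the plate plus 3 SD, cut at about 37% in these data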
Numbers stand for hits; – = inactive; · = not tested or not shown. Shown are actives, neighbours in structure and some others; about 2.9% of the full set was active somewhere.

SMILES | M1 ag parental | OX1R antag-1 | CHO-K1 Ca antag | CHO parental Ca | M1 PAM parental | OX1R antag-2
Nc1c(C(=O)c2cccs2)oc2ccccc12 | – | 68.0 | – | – | – | –
O=C(O)c1oc2ccccc2c1CSc1ccccn1 | – | – | – | – | – | –
O=C(CSc1ccc(C(F)(F)F)cc1[N+](=O)[O-])Nc1ccccc1 | – | – | – | 59 | – | –
Cc1cc2c(cc1S(=O)(=O)N1CCN(c3ccccc3)CC1)OCCN2C | – | – | – | 34 | – | –
O=C(N/N=C/c1ccc(O)cc1O)C(=O)N/N=C/c1ccc(O)cc1O | – | 70 | – | – | – | –
C/C(=N\OCc1nc2ccccc2c(=O)n1/N=C/c1cc(C)cc([N+](=O)[O-])c1O)c1ccccc1 | – | 47 | – | – | – | –
CCN(CC)c1ccc(/C=N/N2CCOCC2)cc1 | – | – | – | – | – | –
NS(=O)(=O)c1ccc(CNC(=O)c2cc(-c3cccnc3)nc3ccc(Cl)cc23)cc1 | – | – | – | – | – | –
O=C(OCc1nnc(-c2ccc([N+](=O)[O-])cc2)o1)C1CCN(C(=O)c2ccc(F)cc2)CC1 | – | 38 | – | – | – | –
CC(C)(C)NC(=O)C(c1ccc(F)cc1)N(CCc1ccccc1)C(=O)c1ccn[nH]1 (centres undefined) | 15 | – | – | – | – | –
O=C(O)c1ccc(NS(=O)(=O)c2ccc3c(c2)C(=O)c2ccccc2C3=O)cc1 | – | – | 25 | – | – | –
CC(=O)c1cnc(Nc2cccc(Cl)c2Cl)s1 | 17 | – | – | – | – | –
CCc1noc(C)c1C(=O)Nc1nc(-c2ccc(OC)c(OC)c2)cs1 | – | 61.0 | – | – | – | –
Cc1cc(NC(=O)c2oc3ccccc3c2C)ccc1-n1cnnn1 | – | 38.5 | – | – | – | –
CCN(c1ccccc1)S(=O)(=O)c1ccc(Oc2ccccc2)c(N)c1 | – | · | – | · | – | ·
CCn1ccnc1CN(C)C(=O)CCc1nnc(CCCc2ccccc2)o1 | – | – | 24 | – | – | –
O=C(CNC(=O)c1ccc(S(=O)(=O)N2CCCC2)cc1)N/N=C/c1c(Cl)cccc1Cl | 20 | – | – | – | – | –
CC(=O)c1ccc(NC(=O)c2ccc3nc(C)sc3c2)cc1 | – | 61 | – | – | – | –
CCOC(=O)COc1ccc2c(c1)C(=O)CC(C)(c1cccnc1)O2 (centres undefined) | 15 | – | – | – | – | –
C=CCn1cccc(C(=O)Nc2ccc(OC)c(OC)c2)c1=O | 16 | – | – | – | – | –
N/C(=N\OC(=O)CCC1CCCC1)c1ccncc1 | – | – | – | – | – | –
CCN1/C(=C/c2ccc3cc(C)ccc3[n+]2C)Sc2ccc3sccc3c21 | – | · | – | · | – | ·
CCNc1c([N+](=O)[O-])c(=O)n(CC)c2ccccc12 | – | – | – | – | – | –
CC(=O)N1CC(C)Sc2ccc(S(=O)(=O)NCc3ccc(F)cc3)cc21 (centres undefined) | – | – | – | – | – | –
CC(C)(C)c1ccc(NNC(=O)C2CCC2)cc1 | – | – | – | – | – | –
SMILES | M1 ag parental | OX1R antag-1 | CHO-K1 Ca antag | CHO parental Ca | M1 PAM parental | OX1R antag-2
O=C(CSc1ccc2nnc(-c3cccnc3)n2n1)Nc1ccccc1F | – | · | – | · | – | ·
CCc1nnc(NC(=O)C2CCCN2C(=O)Nc2ccc(C)cc2)s1 (centres undefined) | – | – | – | – | – | –
Nc1cc(S(=O)(=O)Nc2ccccc2Cl)ccc1N1CCCCC1 | – | – | – | 30 | – | 45
COc1cccc(CN(C)C(=O)c2cc(COc3ccc(-n4cncn4)cc3)on2)c1 | 16 | – | – | – | – | –
O=C1N/C(=N\S(=O)(=O)c2ccccc2)S/C1=C\c1cc([N+](=O)[O-])ccc1O | 19 | – | – | 46 | – | 59
O=[N+]([O-])c1cc(Br)c(Nc2ccccc2)c([N+](=O)[O-])c1 | – | 50 | – | – | – | –
Cc1ccccc1SCC(=O)OCC(=O)NCc1ccccc1 | – | – | – | – | – | –
O=c1nc(/C=C/c2ccc(-c3ccc(F)cc3)o2)cc(C(F)(F)F)[nH]1 | · | – | · | – | · | 53
C=Cc1ccc(Cn2nc(-c3ccc(C)cc3)ccc2=O)cc1 | – | – | – | 44 | – | –
CCN1/C(=C/c2ccc3ccccc3[n+]2CCCS(=O)(=O)[O-])C=Cc2cc(C)ccc21 | – | · | – | · | – | ·
CCO/C=C1\SC(=S)N(c2ccc(Cl)cc2)C1=O | – | – | – | – | – | –
COc1ccc(N2CCN(CC(=O)c3c[nH]c4ccccc34)CC2)cc1 | – | – | 24.1 | – | – | –
COC(=O)c1sccc1S(=O)(=O)N1CCCC(N(C)CCc2ccccn2)C1 (centres undefined) | – | – | – | – | – | –
O=C(NCc1ccccc1Cl)C1CCCN1S(=O)(=O)c1ccccc1F (centres undefined) | – | – | – | – | – | –
CC(C)c1ccc(N2C(=O)/C(=C/N(C)C)SC2=S)cc1 | – | – | – | – | – | 51.7
COc1cc(C=C2C(=O)C=CC2=O)ccc1O | – | · | – | · | 43 | ·
CCc1nccn1C(=O)c1cnn2c(C(F)F)cc(-c3ccccc3)nc12 | · | 66 | · | – | · | –
CC1(C)CC2CC(C)(CN2S(=O)(=O)c2ccc(F)cc2F)C1 (centres undefined) | – | – | – | – | – | –
O=C(NCc1ccco1)C1CCN(C(=O)c2ccc([N+](=O)[O-])cc2)CC1 | – | 53 | – | – | – | –
O=C(CC(=O)N/N=C/c1cccs1)NCc1ccccc1 | 16 | – | – | – | – | –
Cc1ncoc1C(=O)Nc1nccs1 | – | – | – | – | – | –
Cc1ccc(NC(=O)CN(C)S(=O)(=O)c2cccc3cccnc23)cc1C | – | 39 | – | – | – | –
COc1ccc(NC(=O)CSc2nccn2C)c([N+](=O)[O-])c1 | – | – | – | – | – | –
COc1ccc(/C=N/NC(=O)c2cc(-c3cccn3C)n[nH]2)cc1OC | – | – | – | – | – | –
COc1c(C)cc(C(=O)C2CCCN(C(=O)C3=C(C)OCCO3)C2)cc1C (centres undefined) | – | – | – | – | – | –
O=C1CCCN1c1ccc(S(=O)(=O)N2CCCCC2)cc1 | – | – | – | – | – | –
CN(C)c1ccc(NC(=O)c2ccc3nsnc3c2)cc1 | – | – | – | – | – | –
O=C(Cn1ccc(=O)[nH]c1=O)c1ccc([N+](=O)[O-])o1 | – | · | – | · | – | ·
O=C(Nc1ccc(Cl)cn1)C1CCCN1S(=O)(=O)c1ccc(Cl)cc1 (centres undefined) | – | 64 | – | – | – | –
COc1ccc(C2=NN(C(=O)CSC3=NN4CCCC(=O)N=C4S3)C(c3cccc(OC)c3OC)C2)cc1 (centres undefined) | – | – | – | – | – | –
